Measurements as given in ChEMBL document CHEMBL1125310, “(R)-2-(3-mercapto-2(S)-methyl-1-oxo-propoxy)-3-(methylthio)propanoic acid, the first ultra-short-acting angiotensin converting enzyme inhibitor” (J Med Chem, 1992).

Assays:
[1] = target: T1, Angiotensin-converting enzyme (Oryctolagus cuniculus) (UniProt P12822); test: Inhibitory activity towards purified rabbit lung angiotensin I converting enzyme; no inhibition at 10 e-5 M
T1 sequence (whole entry): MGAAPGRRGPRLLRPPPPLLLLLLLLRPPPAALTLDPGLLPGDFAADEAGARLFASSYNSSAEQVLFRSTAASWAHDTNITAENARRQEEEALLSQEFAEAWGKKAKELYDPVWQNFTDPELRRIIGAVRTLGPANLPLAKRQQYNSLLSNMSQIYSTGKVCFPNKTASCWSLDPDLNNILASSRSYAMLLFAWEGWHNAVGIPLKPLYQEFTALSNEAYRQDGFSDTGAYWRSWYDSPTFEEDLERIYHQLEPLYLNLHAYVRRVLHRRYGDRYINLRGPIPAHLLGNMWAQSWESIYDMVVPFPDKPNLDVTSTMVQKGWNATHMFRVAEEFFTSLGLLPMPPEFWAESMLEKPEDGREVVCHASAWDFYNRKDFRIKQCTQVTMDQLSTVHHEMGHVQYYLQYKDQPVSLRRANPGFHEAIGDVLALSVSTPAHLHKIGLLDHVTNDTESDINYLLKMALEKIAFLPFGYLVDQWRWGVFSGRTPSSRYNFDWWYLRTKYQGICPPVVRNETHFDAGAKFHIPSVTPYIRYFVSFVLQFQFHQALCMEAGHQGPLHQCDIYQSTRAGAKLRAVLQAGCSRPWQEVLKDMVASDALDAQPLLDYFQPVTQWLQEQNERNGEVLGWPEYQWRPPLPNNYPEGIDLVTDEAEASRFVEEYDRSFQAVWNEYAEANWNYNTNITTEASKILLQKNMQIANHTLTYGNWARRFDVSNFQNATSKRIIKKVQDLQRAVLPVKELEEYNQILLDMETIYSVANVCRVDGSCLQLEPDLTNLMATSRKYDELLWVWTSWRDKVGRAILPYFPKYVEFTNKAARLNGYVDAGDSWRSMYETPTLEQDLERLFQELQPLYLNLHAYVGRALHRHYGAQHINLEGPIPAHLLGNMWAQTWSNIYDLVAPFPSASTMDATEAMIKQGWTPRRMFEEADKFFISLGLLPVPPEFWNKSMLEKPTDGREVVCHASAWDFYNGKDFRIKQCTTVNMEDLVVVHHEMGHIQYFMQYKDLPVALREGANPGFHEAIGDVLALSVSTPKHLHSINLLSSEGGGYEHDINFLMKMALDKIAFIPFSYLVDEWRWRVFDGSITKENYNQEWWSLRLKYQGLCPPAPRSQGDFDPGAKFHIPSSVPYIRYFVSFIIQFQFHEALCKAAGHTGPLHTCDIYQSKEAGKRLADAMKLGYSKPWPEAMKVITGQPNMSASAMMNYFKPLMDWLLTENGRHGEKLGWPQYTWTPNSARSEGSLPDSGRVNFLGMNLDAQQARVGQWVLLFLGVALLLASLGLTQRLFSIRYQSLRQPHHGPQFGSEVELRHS

[2] = target: T1, Angiotensin-converting enzyme (Oryctolagus cuniculus); test: Inhibitory activity towards purified rabbit lung Angiotensin I converting enzyme
How it was run: (§1)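 Purified rabbit lung ACE was used, following a published method with two changes: Zn2+ (20 μM) was added to the purified enzyme, and the substrate was radiolabeled. The read-out was inhibition of enzyme activity.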

[3] = target: T1, Angiotensin-converting enzyme (Oryctolagus cuniculus); test: Inhibitory activity towards purified rabbit lung angiotensin I converting enzyme at 10 e-4 M
[4] = target: T1, Angiotensin-converting enzyme (Oryctolagus cuniculus); test: Inhibitory activity towards purified rabbit lung angiotensin I converting enzyme; how it was run: as §1
[5] = Half-life (hydrolysis) in human blood; format: ADME

Compound | IC50 [2] | IC50 [4] | half-life [5] | further results
CSC[C@H](O)C(=O)O |  |  |  | inhibition [1]: no inhibition at 10 e-5 M
C[C@H](CS)C(=O)N1CCC[C@H]1C(=O)O | 2.7 nM |  |  | 
C[C@H](CS)C(=O)O |  |  |  | inhibition [3]: 30%
CSC[C@H](OC(=O)[C@H](C)CS)C(=O)O |  | 5.7 nM | 14 min | 
C[C@H](CS)C(=O)O[C@@H](Cc1ccccc1)C(=O)O | 10.6 nM |  | 23 min | 
CC(C)SC[C@H](OC(=O)[C@H](C)CS)C(=O)O |  | 2.8 nM | 20 min | 
C[C@H](CS)C(=O)O[C@@H](CSCc1ccccc1)C(=O)O | 3.2 nM |  | > 60 min | 
C[C@H](CS)C(=O)O[C@@H](CSC1CCCC1)C(=O)O | 1.8 nM |  | 27 min | 
CCC(CC)SC[C@H](OC(=O)[C@H](C)CS)C(=O)O |  | 2 nM | 37 min | 
C[C@H](CS)C(=O)OCC(=O)O |  | 123 nM | 53 min | 
C[C@H](CS)C(=O)N[C@@H](Cc1ccccc1)C(=O)O | 84.7 nM |  | > 60 min | 
